Key:
4T1 cells [1] = experiment: Cytotoxicity MTT assay; type: cell-based, mouse
4T1 cells [2] = experiment: Scratch healing assay; type: cell-based, mouse; conditions: 12 h
Outline: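 4T1 monolayers at about 90% confluence were scratched in a straight line and rinsed with PBS. They were then incubated 12 h in medium with PBS or test agents (GEM-equivalent 0.1 μg/mL). Images were taken at 0 and 12 h, and healing rate was calculated by image analysis.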

Pharmacokinetic assay = type: in vivo, BALB/c mice
[3] = Hematological analysis and serum biochemical analysis; type: in vivo, BALB/c mice; conditions: mice, i.v., GEM-equivalent 4 mg/kg, 5 times
Outline: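 Mice were split into 4 groups (n = 3): PBS or test preparations i.v. at GEM-equivalent 4 mg/kg, every 2 days for 5 doses. After treatment, blood was taken for haematology and serum for biochemistry.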

[4] = HE staining of major organs; type: in vivo, BALB/c mice; conditions: after treatment, compared with PBS group
[5] = Long-term stability in water at 4 °C; type: physicochemical
Outline: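 Micelle solutions at 0.5 mg/mL in water were stored at 4 °C, alongside a TPGS-stabilised prodrug formulation as control. Appearance and particle size were recorded until precipitation appeared.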

MMP-9 [6] = conditions: cited from earlier work
4T1 tumor-bearing mice = experiment: In vivo tumor-targeting assay and biodistribution; parameters: species or system BALB/c mice; conditions: i.v.
Outline: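 Female BALB/c mice (about 5 weeks) carried mammary-pad 4T1 tumours (1 × 10^6 cells) and were used on day 10. Groups (n = 9) got PBS, DiD-loaded micelles or free DiD in propylene glycol/PBS 1:1, at 20 μg DiD per mouse via tail vein. Whole-body imaging at 1–24 h; ex vivo organ imaging at 4, 8 and 24 h (3 per point); confocal of 24 h tumour sections.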

Content of GEM = type: physicochemical; conditions: toluidine blue spectrophotometry
Outline: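 LMWH content: samples at 40 μg/mL were mixed with 0.005% toluidine blue in PBS (pH 7.4) and shaken 30 s. Hexane was added and shaken 1 min, and the aqueous layer was read at 630 nm. GEM content: acid/CuCl2 hydrolysis at 70 °C for 12 h, then filtration and C18 HPLC. Mobile phase was ammonium acetate pH 5.7/methanol 90:10 at 1 mL/min, UV 268 nm.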

MMP-9 [7] = experiment: Detection of MMP-9 by Western blot in 4T1 cells; type: cell-based, mouse; conditions: 24 h, LT 100 μg/mL, LMWH 60 μg/mL
Outline: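 4T1 cells at about 60% confluency were exposed for 24 h to fresh medium containing test agents or PBS. Lysates were centrifuged at 15,700×g, 4 °C, 15 min. Supernatant proteins were run on 6% SDS-PAGE and blotted to PVDF. Blots were probed with MMP-9 antibody and HRP-labelled anti-goat secondary, then imaged.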

[8] = test system: platelets adhering to 4T1 cells; experiment: Interaction of tumor cells with platelets; type: cell-based, mouse; conditions: LMWH-equivalent 80 μg/mL, compared with PBS group
Outline: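 4T1 cells at about 80% confluency were pre-incubated 20 min with test agents or PBS (LMWH-equivalent 80 μg/mL). Washed platelets from fresh blood were labelled with 5 μmol/L calcein AM, added, and co-cultured 2 h. After washing, cells were lysed in DMSO and fluorescence read at Ex 490 / Em 515 nm.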

[9] = test system: red blood cell (RBC) suspension from mouse; experiment: Hemolysis assay; type: cell-based; conditions: 0.3% Triton
4T1 solid tumor = experiment: In vivo anti-tumor assay, 4T1 solid tumor model; parameters: species or system BALB/c mice; conditions: day 18
Outline: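 Female BALB/c mice received 1 × 10^6 4T1 cells in the mammary pad. From day 5 they were grouped (n = 6) and dosed via tail vein with PBS or test preparations. Doses were GEM-equivalent 4 mg/kg and LMWH-equivalent 18.4 mg/kg, every 2 days for 5 doses. On day 18, tumours and major organs were taken for H&E staining.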

Tail bleeding assay = type: in vivo, BALB/c mice; conditions: mice, i.v., LMWH-equivalent 20 mg/kg, 30 min after injection, versus PBS
Outline: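 Mice were split into 3 groups (n = 3): PBS or test agents i.v. at LMWH-equivalent 20 mg/kg. At 30 min, 3 mm of tail tip was cut and the tail immersed in PBS at 37 °C. The endpoint was time to complete cessation of bleeding.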

[10] = female, BALB/c, mouse, plasma, iv, 4 mg/kg

Nc1ccn([C@@H]2O[C@H](CO)[C@@H](O)C2(F)F)c(=O)n1 [GEM, Gemcitabine]
cytotoxicity (4T1 cells [1]; MTT, 48 h): concentration-dependent cytotoxicity
relative cytotoxicity (4T1 cells [1]; concentration of GEM more than 0.037 μg/mL): more cytotoxic than GLT
scratch healing rate (in words, versus PBS) (4T1 cells [2]): healing rates decreased
clearance (Pharmacokinetic assay; [10]): 5.67 mL/min/kg
half-life (Pharmacokinetic assay; [10]): 36.9 ± 2.22 min
V1 (Pharmacokinetic assay; mice, i.v., GEM-equivalent 4 mg/kg, plasma GEM): 0.027 ± 0.015 L/kg
levels of CK (creatine kinase) in serum [3]: increased
number of white blood cells (WBC) and neutrophilic granulocyte (Gran) ([3]; compared with PBS group): decrease
HE staining of other organs [4]: myocardial rupture and glomerular effusion

Cc1c(C)c2c(c(C)c1OC(=O)CCC(=O)Nc1ccn(C3OC(CO)C(O)C3(F)F)c(=O)n1)CCC(C)(CCCC(C)CCCC(C)CCCC(C)C)O2 (stereo not shown) [GT, GEM-TOS]
long-term stability (appearance, particle size) [5]: aggregated to form precipitates in 6 h

Cc1c(C)c2c(c(C)c1OC(=O)CCC(=O)O)CC[C@@](C)(CCC[C@H](C)CCC[C@H](C)CCCC(C)C)O2 [TOS, D-α-tocopherol succinate]
secretion of MMP-9 in B16F10 cells (MMP-9 [6]): inhibited

CCCCCCCCCCCCCCCCCCN1C(=CC=CC=CC2=[N+](CCCCCCCCCCCCCCCCCC)c3ccccc3C2(C)C)C(C)(C)c2ccccc21 [free DiD, 1,1′-dioctadecyl-3,3,3′,3′-tetramethylindodicarbocyanine]
main site of signal (4T1 tumor-bearing mice): mainly showed in liver

LMWH-TOS [LT]
content of LMWH (Content of GEM): 47%
cell viability (4T1 cells [1]; up to 250 μg/mL): almost did not affect cell viability
MMP-9 secreted by 4T1 cells (MMP-9 [7]): significantly inhibited
number of adhesive platelets on tumor cells [8]: significantly decreased

Triton
erythrocyte lysis (positive control) [9]: complete cell lysis

low-molecular-weight heparin [LMWH]
scratch healing rate (in words, versus PBS) (4T1 cells [2]): healing rates decreased
MMP-9 secreted by 4T1 cells (MMP-9 [7]): did not have obvious effect
number of adhesive platelets on tumor cells [8]: significantly decreased
HE staining of tumor (4T1 solid tumor): retained their complete microstructures
bleeding time (Tail bleeding assay): no significant difference

Reference: publication PMC7606181 (Acta Pharmaceutica Sinica. B, 2019)
